From ChEMBL document CHEMBL5058577, “EUbOPEN Chemogenomics Library 2 (Multiplex)” (2022)

Test system: U2OS
Experiment: Multiplex assay against U2OS
Assay type: toxicity, cell-based
Settings: human
Procedure, shortened: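 Cells stained live at seeding with Hoechst33342, BioTracker Green Microtubule Cytoskeleton Dye, MitoTracker Red and Annexin V Alexa Fluor 680 were imaged on a CQ1 microscope at 37°C and 5% CO2 after compound addition. Their classification by CellPathfinder machine-learning gating ran from Hoechst high-intensity objects versus normal cells, to healthy, pyknosed or fragmented nuclei among normal cells, to mitotic or apoptotic among pyknosed cells. Tubulin, mitochondrial-mass and membrane-permeability phenotypes are per cents of healthy-nucleus cells.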

[1] = 12 h, 1 µM, compound concentration 1 uM, replicate 1
[2] = 12 h, 1 µM, compound concentration 1 uM, replicate 2
[3] = 12 h, 10 µM, compound concentration 10 uM, replicate 1
[4] = 12 h, 10 µM, compound concentration 10 uM, replicate 2
[5] = 24 h, 1 µM, compound concentration 1 uM, replicate 1
[6] = 24 h, 1 µM, compound concentration 1 uM, replicate 2
[7] = 24 h, 10 µM, compound concentration 10 uM, replicate 1
[8] = 24 h, 10 µM, compound concentration 10 uM, replicate 2
[9] = 48 h, 1 µM, compound concentration 1 uM, replicate 1
[10] = 48 h, 1 µM, compound concentration 1 uM, replicate 2
[11] = 48 h, 10 µM, compound concentration 10 uM, replicate 1
[12] = 48 h, 10 µM, compound concentration 10 uM, replicate 2

Question: Which “Population Apoptotic (%)” value [1] does the source give for `O=C(NCCNCC(O)COc1ccc(O)cc1)N1CCOCC1.O=C(NCCNCC(O)COc1ccc(O)cc1)N1CCOCC1.O=C(O)/C=C/C(=O)O` (stereo unspecified) [XAMOTEROL FUMARATE] here?
Answer: 71%

Question: What about the “Population Fragmented Nuclei (%)” value [1] of the same molecule?
Answer: 27%

Question: And the “Population Healthy Nuclei (%)” value [1]?
Answer: 66%

Question: What about the “Population Hoechst High Intensity Objects (%)” value [1] of the same molecule?
Answer: 2%

Question: What about the “Population Membrane Permeable-Phenotype (%)” value [1] of the same molecule?
Answer: 6%

Question: And the “Population Mitochondria Different-Phenotype (%)” value [1]?
Answer: 1%

Question: What about the “Population Mitotic Cells (%)” value [1] of the same molecule?
Answer: 28%

Question: And the “Population Normal (%)” value [1]?
Answer: 97%

Question: And the “Population Pyknosed Nuclei (%)” value [1]?
Answer: 5%

Question: What about the “Population Tubulin-Different-Phenotype (%)” value [1] of the same molecule?
Answer: 2%

Question: And the “Total Cell Count” value [1]?
Answer: 265

Question: What about the “Population Apoptotic (%)” value [2] of the same molecule?
Answer: 83%

Question: What about the “Population Fragmented Nuclei (%)” value [2] of the same molecule?
Answer: 19%

Question: What about the “Population Healthy Nuclei (%)” value [2] of the same molecule?
Answer: 68%

Question: What about the “Population Hoechst High Intensity Objects (%)” value [2] of the same molecule?
Answer: 3%

Question: And the “Population Membrane Permeable-Phenotype (%)” value [2]?
Answer: 13%

Question: And the “Population Mitotic Cells (%)” value [2]?
Answer: 16%

Question: What about the “Population Normal (%)” value [2] of the same molecule?
Answer: 96%

Question: And the “Population Pyknosed Nuclei (%)” value [2]?
Answer: 11%

Question: What about the “Population Tubulin-Different-Phenotype (%)” value [2] of the same molecule?
Answer: 5%

Question: And the “Total Cell Count” value [2]?
Answer: 110

Question: And the “Population Apoptotic (%)” value [3]?
Answer: 92%

Question: What about the “Population Fragmented Nuclei (%)” value [3] of the same molecule?
Answer: 28%

Question: And the “Population Healthy Nuclei (%)” value [3]?
Answer: 60%

Question: What about the “Population Hoechst High Intensity Objects (%)” value [3] of the same molecule?
Answer: 0%

Question: What about the “Population Membrane Permeable-Phenotype (%)” value [3] of the same molecule?
Answer: 6%

Question: And the “Population Mitochondria Different-Phenotype (%)” value [3]?
Answer: 2%

Question: What about the “Population Mitotic Cells (%)” value [3] of the same molecule?
Answer: 7%

Question: What about the “Population Normal (%)” value [3] of the same molecule?
Answer: 99%

Question: What about the “Population Pyknosed Nuclei (%)” value [3] of the same molecule?
Answer: 11%

Question: And the “Population Tubulin-Different-Phenotype (%)” value [3]?
Answer: 4%

Question: What about the “Total Cell Count” value [3] of the same molecule?
Answer: 239

Question: What about the “Population Apoptotic (%)” value [4] of the same molecule?
Answer: 100%

Question: And the “Population Fragmented Nuclei (%)” value [4]?
Answer: 15%

Question: What about the “Population Healthy Nuclei (%)” value [4] of the same molecule?
Answer: 73%

Question: What about the “Population Hoechst High Intensity Objects (%)” value [4] of the same molecule?
Answer: 4%

Question: What about the “Population Membrane Permeable-Phenotype (%)” value [4] of the same molecule?
Answer: 4%

Question: What about the “Population Mitochondria Different-Phenotype (%)” value [4] of the same molecule?
Answer: 3%

Question: And the “Population Mitotic Cells (%)” value [4]?
Answer: 0%

Question: What about the “Population Normal (%)” value [4] of the same molecule?
Answer: 95%

Question: And the “Population Tubulin-Different-Phenotype (%)” value [4]?
Answer: 7%

Question: And the “Total Cell Count” value [4]?
Answer: 118

Question: And the “Population Apoptotic (%)” value [5]?
Answer: 85%

Question: What about the “Population Fragmented Nuclei (%)” value [5] of the same molecule?
Answer: 24%

Question: And the “Population Healthy Nuclei (%)” value [5]?
Answer: 68%

Question: And the “Population Hoechst High Intensity Objects (%)” value [5]?
Answer: 0%

Question: What about the “Population Membrane Permeable-Phenotype (%)” value [5] of the same molecule?
Answer: 5%

Question: What about the “Population Mitochondria Different-Phenotype (%)” value [5] of the same molecule?
Answer: 0%

Question: What about the “Population Mitotic Cells (%)” value [5] of the same molecule?
Answer: 15%

Question: What about the “Population Normal (%)” value [5] of the same molecule?
Answer: 99%

Question: And the “Population Pyknosed Nuclei (%)” value [5]?
Answer: 6%

Question: And the “Population Tubulin-Different-Phenotype (%)” value [5]?
Answer: 1%

Question: What about the “Total Cell Count” value [5] of the same molecule?
Answer: 312

Question: What about the “Population Apoptotic (%)” value [6] of the same molecule?
Answer: 80%

Question: What about the “Population Fragmented Nuclei (%)” value [6] of the same molecule?
Answer: 18%

Question: What about the “Population Healthy Nuclei (%)” value [6] of the same molecule?
Answer: 69%

Question: What about the “Population Hoechst High Intensity Objects (%)” value [6] of the same molecule?
Answer: 1%

Question: What about the “Population Membrane Permeable-Phenotype (%)” value [6] of the same molecule?
Answer: 10%

Question: What about the “Population Mitochondria Different-Phenotype (%)” value [6] of the same molecule?
Answer: 4%

Question: What about the “Population Mitotic Cells (%)” value [6] of the same molecule?
Answer: 20%

Question: And the “Population Normal (%)” value [6]?
Answer: 98%

Question: And the “Population Pyknosed Nuclei (%)” value [6]?
Answer: 11%

Question: And the “Population Tubulin-Different-Phenotype (%)” value [6]?
Answer: 5%

Question: And the “Total Cell Count” value [6]?
Answer: 129

Question: And the “Population Apoptotic (%)” value [7]?
Answer: 89%

Question: What about the “Population Fragmented Nuclei (%)” value [7] of the same molecule?
Answer: 22%

Question: And the “Population Healthy Nuclei (%)” value [7]?
Answer: 66%

Question: And the “Population Hoechst High Intensity Objects (%)” value [7]?
Answer: 1%

Question: What about the “Population Membrane Permeable-Phenotype (%)” value [7] of the same molecule?
Answer: 6%

Question: What about the “Population Mitochondria Different-Phenotype (%)” value [7] of the same molecule?
Answer: 2%

Question: What about the “Population Mitotic Cells (%)” value [7] of the same molecule?
Answer: 10%

Question: What about the “Population Normal (%)” value [7] of the same molecule?
Answer: 98%

Question: What about the “Population Pyknosed Nuclei (%)” value [7] of the same molecule?
Answer: 10%

Question: What about the “Population Tubulin-Different-Phenotype (%)” value [7] of the same molecule?
Answer: 2%

Question: What about the “Total Cell Count” value [7] of the same molecule?
Answer: 270

Question: What about the “Population Apoptotic (%)” value [8] of the same molecule?
Answer: 78%

Question: And the “Population Fragmented Nuclei (%)” value [8]?
Answer: 16%

Question: And the “Population Healthy Nuclei (%)” value [8]?
Answer: 70%

Question: And the “Population Mitotic Cells (%)” value [8]?
Answer: 21%

Question: What about the “Population Pyknosed Nuclei (%)” value [8] of the same molecule?
Answer: 12%

Question: What about the “Population Tubulin-Different-Phenotype (%)” value [8] of the same molecule?
Answer: 6%

Question: What about the “Total Cell Count” value [8] of the same molecule?
Answer: 152

Question: And the “Population Apoptotic (%)” value [9]?
Answer: 90%

Question: What about the “Population Fragmented Nuclei (%)” value [9] of the same molecule?
Answer: 18%

Question: And the “Population Healthy Nuclei (%)” value [9]?
Answer: 75%

Question: And the “Population Hoechst High Intensity Objects (%)” value [9]?
Answer: 1%

Question: What about the “Population Membrane Permeable-Phenotype (%)” value [9] of the same molecule?
Answer: 4%

Question: What about the “Population Mitochondria Different-Phenotype (%)” value [9] of the same molecule?
Answer: 2%

Question: What about the “Population Mitotic Cells (%)” value [9] of the same molecule?
Answer: 9%

Question: What about the “Population Normal (%)” value [9] of the same molecule?
Answer: 98%

Question: And the “Population Pyknosed Nuclei (%)” value [9]?
Answer: 6%

Question: What about the “Population Tubulin-Different-Phenotype (%)” value [9] of the same molecule?
Answer: 2%

Question: What about the “Total Cell Count” value [9] of the same molecule?
Answer: 472

Question: And the “Population Apoptotic (%)” value [10]?
Answer: 91%

Question: What about the “Population Fragmented Nuclei (%)” value [10] of the same molecule?
Answer: 23%

Question: What about the “Population Healthy Nuclei (%)” value [10] of the same molecule?
Answer: 62%

Question: What about the “Population Hoechst High Intensity Objects (%)” value [10] of the same molecule?
Answer: 2%

Question: What about the “Population Membrane Permeable-Phenotype (%)” value [10] of the same molecule?
Answer: 6%

Question: What about the “Population Mitochondria Different-Phenotype (%)” value [10] of the same molecule?
Answer: 3%

Question: And the “Population Mitotic Cells (%)” value [10]?
Answer: 8%

Question: What about the “Population Normal (%)” value [10] of the same molecule?
Answer: 97%

Question: And the “Population Pyknosed Nuclei (%)” value [10]?
Answer: 13%

Question: What about the “Population Tubulin-Different-Phenotype (%)” value [10] of the same molecule?
Answer: 4%

Question: And the “Total Cell Count” value [10]?
Answer: 171

Question: And the “Population Apoptotic (%)” value [11]?
Answer: 89%

Question: What about the “Population Fragmented Nuclei (%)” value [11] of the same molecule?
Answer: 18%

Question: And the “Population Healthy Nuclei (%)” value [11]?
Answer: 68%

Question: And the “Population Hoechst High Intensity Objects (%)” value [11]?
Answer: 1%

Question: What about the “Population Membrane Permeable-Phenotype (%)” value [11] of the same molecule?
Answer: 2%

Question: And the “Population Mitochondria Different-Phenotype (%)” value [11]?
Answer: 1%

Question: What about the “Population Mitotic Cells (%)” value [11] of the same molecule?
Answer: 10%

Question: What about the “Population Normal (%)” value [11] of the same molecule?
Answer: 98%

Question: And the “Population Pyknosed Nuclei (%)” value [11]?
Answer: 12%

Question: And the “Population Tubulin-Different-Phenotype (%)” value [11]?
Answer: 2%

Question: And the “Total Cell Count” value [11]?
Answer: 392

Question: And the “Population Apoptotic (%)” value [12]?
Answer: 94%

Question: And the “Population Fragmented Nuclei (%)” value [12]?
Answer: 17%

Question: What about the “Population Healthy Nuclei (%)” value [12] of the same molecule?
Answer: 73%

Question: What about the “Population Hoechst High Intensity Objects (%)” value [12] of the same molecule?
Answer: 2%

Question: What about the “Population Membrane Permeable-Phenotype (%)” value [12] of the same molecule?
Answer: 4%

Question: What about the “Population Mitochondria Different-Phenotype (%)” value [12] of the same molecule?
Answer: 4%

Question: What about the “Population Mitotic Cells (%)” value [12] of the same molecule?
Answer: 5%

Question: And the “Population Normal (%)” value [12]?
Answer: 97%

Question: What about the “Population Pyknosed Nuclei (%)” value [12] of the same molecule?
Answer: 9%

Question: And the “Population Tubulin-Different-Phenotype (%)” value [12]?
Answer: 6%

Question: What about the “Total Cell Count” value [12] of the same molecule?
Answer: 206
